Laboratory results from ChEMBL document CHEMBL4699593, “Identification of 2,4-Disubstituted Imidazopyridines as Hemozoin Formation Inhibitors with Fast-Killing Kinetics and In Vivo Efficacy in the Plasmodium falciparum NSG Mouse Model” (J Med Chem, 2020).
In brackets after ≈: the same amount, converted by molar mass.

Legend:
[1] = AUC in Balb/c mouse administered orally; format: ADME; details: in vivo, po
Method in brief: (§1)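 Healthy Balb/c mice dosed i.v. or orally. Parameters come from non-compartmental analysis of compound concentration over time. […] Clearance is blood clearance (CL_b).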

[2] = Apparent intrinsic clearance in mouse liver microsomes at 0.1 uM in presence of NADPH by LC-MS/MS analysis; format: ADME, Microsome
Method in brief: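 Compound was incubated with mouse liver microsomes for 30 min. Apparent intrinsic clearance (CL_int,app) is reported in μL/min/mg.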

Plasmodium falciparum [3] = experiment: Antiplasmodial activity against multidrug-sensitive asexual blood stage Plasmodium falciparum NF54 strain assessed as reduction in parasite growth after 72 hrs by NBT reagent based LDH assay; format: functional, organism-based; details: NF54, 72 h
[4] = target: Voltage-gated inwardly rectifying potassium channel KCNH2 (Homo sapiens, UniProt Q12809); experiment: Inhibition of human ERG by patch clamp method
Plasmodium falciparum [5] = experiment: Antiplasmodial activity against multidrug-resistant asexual blood stage Plasmodium falciparum K1 strain assessed as reduction in parasite growth after 72 hrs by NBT reagent based LDH assay; format: functional, organism-based; details: K1, 72 h
Method in brief: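 Asexual blood-stage K1 (multidrug-resistant) parasites were read out by the parasite lactate dehydrogenase (pLDH) assay. […] Most individual values varied less than 2× (maximum 3×).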

[6] = Aqueous solubility of compound in phosphate buffer saline at pH 6.5 incubated for 20 hrs under shaking condition by shake-flask method based HPLC-DAD analysis; format: physicochemical; details: phosphate buffered saline
Method in brief: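 Equilibrium aqueous solubility was measured at pH 6.5 using a miniaturized shake-flask method.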

CHO = experiment: Cytotoxicity against CHO cells assessed as reduction in cell viability by MTT assay; format: cell-based, Cricetulus griseus; details: chinese hamster
Method in brief: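 Cytotoxicity was measured in Chinese hamster ovary (CHO) cells and reported as CC50. The selectivity index is CC50 divided by NF54 IC50.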

[7] = Oral bioavailability in Balb/C mouse at 20 mg/kg by LC-MS/MS analysis; format: ADME, organism-based; details: in vivo
Method in brief: (§2)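 Healthy Balb/c mice were given the compound i.v. or orally. Parameters come from non-compartmental analysis: AUC from 0 h to t_last, blood clearance, volume at steady state, terminal half-life, Tmax. Oral bioavailability F is derived from the i.v. and p.o. data.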

[8] = AUC (0 to t) in Balb/C mouse at 20 mg/kg, po by LC-MS/MS analysis; format: ADME, organism-based; design: dose 20 mg/kg; details: in vivo; method in brief: as §1
[9] = Cmax in Balb/C mouse at 2 mg/kg, iv by LC-MS/MS analysis; format: ADME, organism-based; design: route intravenous, dose 2 mg/kg; details: in vivo; method in brief: as §1
[10] = Clearance in Balb/C mouse blood at 2 mg/kg, iv by LC-MS/MS analysis; format: ADME, organism-based; details: whole blood; method in brief: as §1
[11] = AUC (0 to t) in Balb/C mouse at 2 mg/kg, iv by LC-MS/MS analysis; format: ADME, organism-based; design: dose 2 mg/kg; details: in vivo; method in brief: as §1
[12] = Volume of distribution at steady state in Balb/C mouse at 2 mg/kg, iv by LC-MS/MS analysis; format: ADME, organism-based; details: in vivo, read-out: Vdss; method in brief: as §2
[13] = Ratio of unbound average drug concentration in Balb/c mouse at 20 mg/kg, po measured at 24 hrs to IC50 for antiplasmodial activity against multidrug-sensitive Plasmodium falciparum NF54 asexual blood stage assessed as reduction in parasite growth after 72 hrs by LDH assay; format: organism-based; details: in vivo
[14] = Cmax in Balb/C mouse at 20 mg/kg, po by LC-MS/MS analysis; format: ADME, organism-based; design: route oral, dose 20 mg/kg; details: in vivo; method in brief: as §1
[15] = Terminal half life in Balb/C mouse at 2 mg/kg, iv by LC-MS/MS analysis; format: ADME, organism-based; details: in vivo, read-out: beta t1/2 (converted); method in brief: as §2
[16] = Terminal half life in Balb/C mouse at 20 mg/kg, po by LC-MS/MS analysis; format: ADME, organism-based; details: in vivo, read-out: beta t1/2 (converted); method in brief: as §2
[17] = Selectivity index, ratio of CC50 for cytotoxicity against CHO cells assessed as reduction in cell viability to IC50 for antiplasmodial activity against multidrug-sensitive Plasmodium falciparum NF54 assessed as reduction in parasite growth; format: toxicity, cell-based; details: hamster, read-out: Ratio CC50/IC50
[18] = Tmax in Balb/C mouse at 20 mg/kg, po by LC-MS/MS analysis; format: ADME, organism-based; details: in vivo; method in brief: as §2
Plasmodium falciparum [19] = experiment: Antiplasmodial activity against late stage (IV/V) Plasmodium falciparum NF54 gametocytes at 5 uM incubated for 48 hrs under hypoxia condition by luciferase reporter gene assay relative to control; format: functional
Plasmodium falciparum [20] = experiment: Antiplasmodial activity against early ring-stage synchronized Plasmodium falciparum assessed as decrease in hemozoin formation after 32 hrs by Giemsa-staining based haemocytometric counting method; format: functional, organism-based
Plasmodium falciparum [21] = experiment: Antiplasmodial activity against early stage (I to III) Plasmodium falciparum NF54 gametocytes incubated for 48 hrs under hypoxia condition by luciferase reporter gene assay; format: functional, organism-based; details: NF54, 48 h
Plasmodium falciparum [22] = experiment: Antiplasmodial activity against late stage (IV/V) Plasmodium falciparum NF54 gametocytes incubated for 48 hrs under hypoxia condition by luciferase reporter gene assay; format: functional, organism-based; details: NF54, 48 h
Plasmodium falciparum [23] = experiment: Antiplasmodial activity against early ring-stage synchronized Plasmodium falciparum assessed as increase in free heme after 32 hrs by Giemsa-staining based haemocytometric counting method; format: functional, organism-based
Method in brief: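 Whole-parasite cell fractionation assay run as a dose response. Free heme and hemozoin were measured intracellularly across increasing compound concentrations.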

Plasmodium berghei = experiment: Antiplasmodial activity against luciferase-expressing Plasmodium berghei sporozoites liver stage infected in human HepG2 cells expressing GFP-CD81 fusion protein incubated for 48 hrs by luciferase reporter gene based bioluminescence assay; format: functional, organism-based; details: HepG2, 48 h
Method in brief: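 Liver-stage activity was measured in vitro with rodent P. berghei sporozoites. Values are the mean of 3 technical replicates from the luciferase assay; individual values varied less than 2×.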

Hemozoin = experiment: Inhibition of beta-hematin formation assessed as reduction in hemozoin formation incubated for 5 hrs by NP40 detergent-mediated assay
Method in brief: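 Synthetic hemozoin (β-hematin) formation is driven by the detergent Nonidet P-40. Pyridine is then added to detect unreacted hematin. IC50 is derived from this read-out.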

[24] = Dissociation constant, pKa of compound; format: physicochemical

Voltage-gated inwardly rectifying potassium channel KCNH2, sequence (Q12809 whole entry): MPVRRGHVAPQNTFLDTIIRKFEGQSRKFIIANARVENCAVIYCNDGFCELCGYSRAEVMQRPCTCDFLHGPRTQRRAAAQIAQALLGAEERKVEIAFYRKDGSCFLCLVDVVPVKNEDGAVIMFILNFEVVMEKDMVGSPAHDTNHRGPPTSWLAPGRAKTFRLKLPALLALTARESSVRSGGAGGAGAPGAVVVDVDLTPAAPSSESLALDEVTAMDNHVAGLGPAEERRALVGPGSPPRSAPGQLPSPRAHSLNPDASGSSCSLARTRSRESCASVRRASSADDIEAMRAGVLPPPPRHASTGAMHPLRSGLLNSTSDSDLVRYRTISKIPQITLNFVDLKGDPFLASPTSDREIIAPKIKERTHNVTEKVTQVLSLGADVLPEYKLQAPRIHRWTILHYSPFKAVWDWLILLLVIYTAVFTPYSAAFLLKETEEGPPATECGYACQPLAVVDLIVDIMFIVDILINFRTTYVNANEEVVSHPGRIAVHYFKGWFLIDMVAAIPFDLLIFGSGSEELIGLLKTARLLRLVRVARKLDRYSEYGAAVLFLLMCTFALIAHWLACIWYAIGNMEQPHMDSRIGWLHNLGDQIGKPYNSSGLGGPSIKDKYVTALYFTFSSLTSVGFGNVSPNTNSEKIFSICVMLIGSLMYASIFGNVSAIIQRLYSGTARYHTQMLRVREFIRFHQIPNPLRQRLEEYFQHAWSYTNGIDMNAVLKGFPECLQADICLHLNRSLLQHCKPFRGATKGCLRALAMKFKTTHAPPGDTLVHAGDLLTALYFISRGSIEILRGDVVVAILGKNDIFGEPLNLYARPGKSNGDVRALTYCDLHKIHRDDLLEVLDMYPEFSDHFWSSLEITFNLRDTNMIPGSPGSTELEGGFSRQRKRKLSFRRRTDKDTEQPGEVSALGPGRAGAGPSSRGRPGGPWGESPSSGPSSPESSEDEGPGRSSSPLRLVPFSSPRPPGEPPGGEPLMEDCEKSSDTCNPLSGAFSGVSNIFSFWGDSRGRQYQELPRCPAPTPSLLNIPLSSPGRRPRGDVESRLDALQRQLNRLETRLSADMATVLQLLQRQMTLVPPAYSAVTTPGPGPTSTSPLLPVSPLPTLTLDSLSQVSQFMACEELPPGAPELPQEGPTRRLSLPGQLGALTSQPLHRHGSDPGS

Q: With `CS(=O)(=O)c1ccc(-c2cnc(N)c(-c3ccc(C(F)(F)F)nc3)c2)cc1` [MMV-048] as the compound, how does the AUC [1] read?
A: The AUC was 465 µM·h.

Q: Which results are given for `CN1CCCN(c2nccc3[nH]c(-c4ccc(F)c(F)c4)nc23)CC1`?
A: CLH [2]: 145 µL/min/mg; IC50 (Plasmodium falciparum [3]): 61 nM; IC50 [4]: 400 nM; IC50 (Plasmodium falciparum [5]): 100 nM; solubility thermodynamic at 20 h [6]: 170 µM (≈ 58.4 µg/mL); CC50 (CHO): 14000 nM

Q: What does the source list for `Cn1ccnc1N1CCN(CC2CCN(c3nccc4[nH]c(-c5cc(F)cc(F)c5)nc34)CC2)CC1`?
A: bioavailability [7]: 24%; AUCt [8]: 19 µM·h; Cmax [9]: 1600 nM; clearance [10]: 9 mL/min/kg; AUCt [11]: 7.88 µM·h; IC50 (Plasmodium falciparum [3]): 29 nM; Vd [12]: 6 L/kg; Ratio [13]: 1.5; Cmax [14]: 1700 nM; IC50 (Plasmodium falciparum [5]): 53 nM; half-life [15]: 12.2 h; solubility thermodynamic at 20 h [6]: 135 µM (≈ 66.5 µg/mL); half-life [16]: 9.2 h; selectivity ratio [17]: 1140; CC50 (CHO): 33000 nM; Tmax [18]: 2.3 h

Q: With `CN1CCN(C2CCN(c3nccc4[nH]c(-c5cc(F)cc(F)c5)nc34)CC2)CC1` as the compound, how does the bioavailability [7] read?
A: The bioavailability was 61%.

Q: What about the AUCt [8] of the same compound?
A: The AUCt was 11.8 µM·h.

Q: And the Cmax [9]?
A: The Cmax was 300 nM.

Q: What about the clearance [10] of the same compound?
A: The clearance was 34.8 mL/min/kg.

Q: What about the AUCt [11] of the same compound?
A: The AUCt was 1.95 µM·h.

Q: What about the IC50 (Plasmodium falciparum [3]) of the same compound?
A: The IC50 was 50 nM.

Q: What about the Vd [12] of the same compound?
A: The Vd was 30 L/kg.

Q: And the Ratio [13]?
A: The Ratio was 2.5.

Q: What about the IC50 [4] of the same compound?
A: Its IC50 is > 30000 nM.

Q: And the Cmax [14]?
A: Its Cmax is 1500 nM.

Q: And the IC50 (Plasmodium falciparum [5])?
A: Its IC50 is 170 nM.

Q: And the half-life [15]?
A: Its half-life is 12.6 h.

Q: And the solubility thermodynamic at 20 h [6]?
A: The solubility thermodynamic at 20 h was 200 µM (≈ 82.5 µg/mL).

Q: What about the half-life [16] of the same compound?
A: The half-life was 9.8 h.

Q: What about the CC50 (CHO) of the same compound?
A: Its CC50 is 30000 nM.

Q: And the Tmax [18]?
A: The Tmax was 1.5 h.

Q: With `NC1CCN(c2nccc3[nH]c(-c4cccc(OC(F)(F)F)c4)nc23)CC1` as the compound, how does the inhibition at 5 µM (Plasmodium falciparum [19]) read?
A: The inhibition at 5 µM was 95%.

Q: What about the IC50 (Plasmodium falciparum [3]) of the same compound?
A: The IC50 was 73 nM.

Q: And the Activity (Plasmodium falciparum [20])?
A: Its Activity is “Dose-dependent effect”.

Q: And the IC50 (Plasmodium falciparum [21])?
A: The IC50 was 780 nM.

Q: And the IC50 (Plasmodium falciparum [5])?
A: Its IC50 is 1200 nM.

Q: And the solubility thermodynamic at 20 h [6]?
A: The solubility thermodynamic at 20 h was 200 µM (≈ 75.5 µg/mL).

Q: What about the IC50 (Plasmodium falciparum [22]) of the same compound?
A: Its IC50 is 2800 nM.

Q: What about the Activity (Plasmodium falciparum [23]) of the same compound?
A: The Activity was “Dose-dependent effect”.

Q: And the IC50 (Plasmodium berghei)?
A: The IC50 was 14000 nM.

Q: And the CC50 (CHO)?
A: Its CC50 is 42000 nM.

Q: What about the IC50 (Hemozoin) of the same compound?
A: Its IC50 is 148000 nM.

Q: With `CN1CCN(CC2CCN(c3nc(C#N)cc4[nH]c(-c5cc(F)cc(F)c5)nc34)CC2)CC1` as the compound, how does the IC50 (Plasmodium falciparum [3]) read?
A: Its IC50 is 77 nM.

Q: What about the IC50 (Plasmodium falciparum [5]) of the same compound?
A: Its IC50 is 49 nM.

Q: What about the solubility thermodynamic at 20 h [6] of the same compound?
A: The solubility thermodynamic at 20 h was < 5 µM.

Q: And the IC50 (Hemozoin)?
A: The IC50 was 8500 nM.

Q: For `CN1CCN(CC2CCN(c3nncc4[nH]c(-c5cc(F)cc(F)c5)nc34)CC2)CC1`, which IC50 (Plasmodium falciparum [3]) is on record?
A: The IC50 was 580 nM.

Q: And the IC50 (Plasmodium falciparum [5])?
A: Its IC50 is 2900 nM.

Q: And the solubility thermodynamic at 20 h [6]?
A: Its solubility thermodynamic at 20 h is 190 µM (≈ 81.2 µg/mL).

Q: And the IC50 (Hemozoin)?
A: The IC50 was 25000 nM.

Q: With `CN1CCC(N2CCN(c3nccc4[nH]c(-c5ccc(F)c(F)c5)nc34)CC(F)(F)C2)CC1` as the compound, how does the CLH [2] read?
A: Its CLH is 33 µL/min/mg.

Q: And the IC50 (Plasmodium falciparum [3])?
A: Its IC50 is 59 nM.

Q: What about the IC50 (Plasmodium falciparum [5]) of the same compound?
A: The IC50 was 160 nM.

Q: And the solubility thermodynamic at 20 h [6]?
A: Its solubility thermodynamic at 20 h is 180 µM (≈ 83.2 µg/mL).

Q: And the CC50 (CHO)?
A: Its CC50 is 33000 nM.

Q: Which pKa [24] does the source give for `Fc1cc(F)cc(-c2cc3c(N4CCC(N5CCOCC5)CC4)nccc3[nH]2)c1` here?
A: Its pKa is 8.2.
